Assay results pooled from the literature.
Lines come from different studies, so protocols differ.
Target: Sodium-dependent noradrenaline transporter (SLC6A2, Homo sapiens, UniProt P23975)

SMILES	assay	setting	endpoint	value
C[C@H](N)Cn1ncc2ccc3c(c21)CCCO3	ligand displacement, radioligand		Ki	> 100 µM
CNc1nc(C#Cc2ccc(Br)s2)nc2c1ncn2[C@H]1[C@H](O)[C@H](O)[C@]2(C(=O)OC)C[C@H]12	ligand displacement, radioligand	cell membranes	Ki	> 10 µM
CCCC[C@@H](NC(=O)[C@@H](N)Cc1ccc(O)cc1)C(=O)NCC(=O)N[C@@H](Cc1ccc(F)cc1)C(=O)N(C)CCC[C@@]1(c2ccc(F)cc2)OCc2cc(C#N)ccc21	ligand displacement, radioligand		Ki	2.4 µM
CNC(C)(C)C(=O)c1ccccc1	calcium signal, agonist, fluorescence		EC50	0.153 µM
COc1cc(C(=O)N2CC[C@@H](O)[C@@H](N)C2)cc2nc(-c3cc4ccccc4n3CC3CC3)n(C)c12	transporter uptake, inhibitor		IC50	20 µM
C[C@@H](NC(=O)[C@@H](N)Cc1ccc(O)cc1)C(=O)NCC(=O)N[C@@H](Cc1ccccc1)C(=O)N(C)CCC[C@@]1(c2ccc(F)cc2)OCc2cc(C#N)ccc21	ligand displacement, radioligand		Ki	0.75 µM
CN[C@@H](C)C(=O)c1ccccc1	calcium signal, agonist, fluorescence		EC50	0.121 µM
C=CCN1CC[C@]23c4c5ccc(O)c4O[C@H]2C(=O)CC[C@]3(O)[C@H]1C5	ligand displacement, radioligand		Ki	> 7.1 µM
CNc1nc(C#Cc2ccc(Cl)s2)nc2c1ncn2[C@@H]1O[C@H](C(=O)OC)[C@@H](O)[C@H]1O	ligand displacement, radioligand	cell membranes	Ki	> 10 µM
